Assay outcomes as filed in PubChem.
T cell modulator = modulators of CD8 T cell-vesicle binding, primary screen, mouse 2C CD8+ T cells, flow cytometry; 2C CD8+ T cell-vesicle binding; active compounds read low; AID 2052, 2009; response (vesicle binding), % at 7 µM; 330,000 compounds, 0.068% hits;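 active means response, share of CD8 T cells binding vesicles, and their 90th percentile fluorescence all below set limits, cut at about 80% in these data, passing the limit was not always enough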;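 further: values below 100% mean blocked vesicle binding to the CD8+ T cells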
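material = purified 2C TCR transgenic mouse naive CD8+ T cells | controls = Unloaded micro-vesicles (low), QL9 vesicles with 0.7% DMSO (high) | detection = cytometric PE anti-B7-1 and Alexa647 anti-CD8 signals after 1% paraformaldehyde fixation | incubation = binding step 1.5 h, 37 °C, antibody labelling 20 min, ice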
V-ATPase pHluor = regulators of yeast V-ATPase proton pumping, primary screen, pHLuorin cytosolic pH fluorescence | S. cerevisiae | response, % at 10 µM | 350,000 compounds, 0.37% hits; in the data active means response mostly above about 7.3%, no sharp cut-off; inactive means mostly below about 5.4%; further: actives read high
Arr AP2 block = inhibitors of beta-arrestin/AP2 binding, primary screen, biochemical, GPCR trafficking, flow cytometry; FITC-arrestin peptide / GST-AP2 beads; AP2 beta2 appendage carries R879A mutation; 340,000 compounds, 0.31% hits; AID 504490, 2011; inhibition, % at 10 µM;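 active means inhibition above a set limit, near 3 SD of compounds lacking own fluorescence, cut at about 54% in these data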;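 further: plate controls were DMSO wells for no effect and 5 µM unlabelled arrestin peptide for full effect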
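Material – GST-tagged AP2 beta2-adaptin appendage (R879A) on 4 µm glutathione beads · Probe or stimulus – fluorescein-tagged arrestin peptide at 50 nM final · Timing – 12 min plus 1 h, RT · Detection – bead flow cytometry, FITC channel · Read-out basis – inhibition as reduced fluorescein signal on beads, percent · Medium – PBS plus Tween 20 (0.05%) and BSA (0.1%)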
XiGFP reactiv = activators of inactive X chromosome reactivation, primary screen, imaging, XiGFP fibroblasts, GFP high-content imaging, set 2; activation, % at 7.58 µM; AID 743238, 2013; XiGFP mouse fibroblasts, % GFP-positive cells imaging, 3 d; cells co-treated with 5-aza-dC sensitizer; scaled so ellipticine positive control = 100%; 360,000 compounds, 0.055% hits;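 active means mean normalized replicate activation at least 10% and every replicate at or above 10%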;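 further: 0% = median of on-plate neutral control wells and 100% = ellipticine 6 µM median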
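Assay system: SV40-immortalized XiGFP fibroblast cells, line 68-5-11; buffer or medium: DMEM plus 5-aza-dC sensitizer; compound: one concentration, pinned; timing: compounds 3 days, fix/stain 15 min at room temperature; benchmarks: positive control ellipticine, 6 µM final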
NTR1 agonist = agonists of human NTR1, primary screen, imaging, U2OS cells, beta-arrestin-GFP, high content. Neurotensin receptor type 1 (Homo sapiens), P30989. NTR1-U2OS beta-arrestin-GFP spot imaging, agonist mode. activation, % at 20 µM. 330,000 compounds, 0.17% hits. AID 493036, 2011;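 active means activation at or above 40% of the spot to cytoplasm intensity ratio, with at least 20 cells analyzed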;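 further: 0% = DMSO without peptide and 100% = 100 nM NTR1 peptide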
Target sequence (P30989 whole entry, looked up): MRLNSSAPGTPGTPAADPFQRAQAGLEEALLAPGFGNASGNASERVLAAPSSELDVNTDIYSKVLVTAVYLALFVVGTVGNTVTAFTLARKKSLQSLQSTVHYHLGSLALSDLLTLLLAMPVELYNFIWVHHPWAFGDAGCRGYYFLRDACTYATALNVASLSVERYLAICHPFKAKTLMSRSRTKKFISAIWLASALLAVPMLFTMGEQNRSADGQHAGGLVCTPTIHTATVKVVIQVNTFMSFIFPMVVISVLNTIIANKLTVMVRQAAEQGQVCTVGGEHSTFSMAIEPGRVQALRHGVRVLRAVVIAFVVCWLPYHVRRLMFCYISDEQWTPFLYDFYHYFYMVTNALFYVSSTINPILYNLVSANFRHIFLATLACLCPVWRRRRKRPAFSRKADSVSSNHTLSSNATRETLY
beta cell repl = inducers of MIN6 beta-cell proliferation, primary screen, ATP luminescence, uHTS | 330,000 compounds, 0.29% hits | MIN6 cells proliferation, ATPlite luminescence, 48 h; cells starved in 0.2% serum; 100% = growth in 10% serum | proliferation, % at 10 µM | AID 2380, 2010;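 active means compounds whose signal lies at least 3.5 SD above the mean of all wells on their plate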;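 further: 0% = DMSO-treated cells in low-serum medium and 100% = 10% serum control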
* hit, by the source's call; x = not tested or not shown. The list is not random: actives were taken first. Their share in the collection is about 0.89%.

SMILES | T cell modulator | V-ATPase pHluor | Arr AP2 block | XiGFP reactiv | NTR1 agonist | beta cell repl
CC(C)NC(=O)N(C)C[C@@H]1Oc2ccc(N)cc2C(=O)N(C)C[C@@H]1C | x | x | x | 0.2 | x | x
COc1ccc2c3c([nH]c2c1)[C@@H](CO)N(C(=O)c1ccc(F)cc1)CC31CN(C(=O)CC2CC2)C1 | x | x | x | 0.1 | x | x
CC(=O)Nc1nnc(CCS(=O)(=O)c2ccc(C)cc2)s1 | 149.7 | 22.9* | -1.7 | 0.4 | 0.2 | 0.4
Cc1nc2ccccc2cc1C(=O)N/N=C/c1cccs1 | 0.0* | -0.7 | 9.9 | 0.0 | 0.4 | 0.0
Cc1ccc(S(=O)(=O)NCCNS(=O)(=O)c2ccc(C)cc2)cc1 | 297.2 | 338.4* | -123.5 | 0.0 | 0.4 | 0.9
CC(C)(C)OC(=O)NCCCCCc1cn([C@@H](CO)C(=O)NCCCCCCCCCCC(=O)N2CCN(C(=O)OC(C)(C)C)CC2)nn1 | 314.4 | -6.0 | -6.4 | 0.0 | 82.3* | -8.0
O=C1CN(C(=O)c2ccccc2)c2ccccc2N1 | 370.3 | -4.0 | 26.8 | x | -0.4 | 1.4
COc1ccc(CCNC(=O)CCc2nc3ccccc3[nH]2)cc1OC | 272.0 | 14.3* | -3.1 | 0.3 | -0.3 | 1.8
CC(Sc1nc2ccccc2c(=O)n1C)C(=O)NC1CCCCC1C (centres undefined) | 654.1 | 1.9 | 6.3 | x | 0.4 | -7.5
CC1CCCN(C(C(=O)Nc2ccc3c(c2)OCCO3)c2ccccc2)C1 (centres undefined) | 364.7 | 5.3 | -1.2 | x | -0.9 | -1.0
Cc1c(OCc2ccc([N+](=O)[O-])cc2)ccc2c3c(c(=O)oc12)CCC3 | 136.5 | 7.6 | -8.4 | 0.0 | 15.7 | 0.0*
C[C@@H]1CN([C@H](C)CO)C(=O)c2cc(NS(=O)(=O)c3ccc(Cl)cc3)ccc2O[C@@H]1CN(C)S(C)(=O)=O | x | x | x | 8.1 | x | x
C=CCn1c(SCC(=O)NCCO)nc2sc(C)c(C)c2c1=O | 182.1 | -0.8 | 24.4 | 0.1 | -0.2 | 13.4*
CC[N+]1=C(C)C(C)(C)c2cc(C)ccc21 | 297.1 | 0.6 | 26.4 | 73.3* | -3.5 | -6.1
CNC(=S)NCCc1ccc(OC)c(OC)c1 | 219.3 | 1.5 | 7.1 | -0.1 | -2.0 | -1.3
COc1ccc(OCC(=O)Nc2nccs2)cc1 | 285.1 | 3.5 | -38.3 | 0.0 | 0.6 | -2.3
COc1cccc(NCc2cc(=O)oc3cc(-c4ccccc4)c(O)cc23)c1 | 293.4 | 21.0* | -0.8 | 0.2 | 3.5 | -2.3
Clc1ccccc1-c1nnc2sc(-c3ccc4c(c3)OCO4)nn12 | 261.3 | 15.8* | 7.1 | x | 3.4 | -4.2
O=C1/C(=C\c2cc(Cl)c(O)c(Cl)c2)SC(=S)N1Cc1ccccc1 | 450.3 | 97.1* | -16.9 | 0.7 | x | x
COc1ccc(CN2CC3(C2)CN(C(=O)Nc2ccc(F)cc2)[C@@H](CO)c2[nH]c4cc(OC)ccc4c23)cc1 | x | x | x | 0.1 | x | x
C[C@@H]1CN([C@H](C)CO)C(=O)c2ccccc2-c2ccccc2CO[C@H]1CN(C)C(=O)C1CC1 | x | x | x | -0.7 | x | x
CC(=O)Oc1ccc2c(c1)c(C(C)=O)c(C)n2C | 266.3 | 18.4* | 12.2 | x | 0.1 | 0.7
CC(Sc1nc2ccccc2[nH]1)C(=O)NC1CCCCC1C (centres undefined) | 49.0* | 2.7 | -13.2 | 0.4 | -0.6 | -3.8
COc1ccc(NC(=O)Nc2ccc3c(c2)C(=O)N([C@@H](C)CO)C[C@@H](C)[C@H](CN(C)S(=O)(=O)c2cn(C)cn2)OCCCC[C@H](C)O3)cc1 | x | x | x | 0.2 | x | x
C[C@H](CO)N1C[C@H](C)[C@@H](CN(C)Cc2ccc(Oc3ccccc3)cc2)Oc2ccc(NC(=O)CCN3CCOCC3)cc2CC1=O | x | x | x | 0.2 | x | x
SMILES | T cell modulator | V-ATPase pHluor | Arr AP2 block | XiGFP reactiv | NTR1 agonist | beta cell repl
O=C(CCN1C(=O)C2C3C=CC(C4CC34)C2C1=O)Oc1ccc(Br)cc1 (centres undefined) | 252.9 | 13.1* | 10.9 | 0.0 | -1.6 | 0.0
c1coc(CSSCc2ccco2)c1 | 617.8 | 9.5* | 3.1 | 0.0 | 1.8 | -4.5
O=C(O)COc1ccc(/C=C2/SC(=S)N(Cc3ccccc3)C2=O)cc1 | 183.8 | 0.6 | -2.9 | 0.0 | 1.3 | -3.6
COc1ccc(NC2CCCCC2NS(=O)(=O)c2ccc(C)cc2)cc1 (centres undefined) | 219.8 | 21.0* | 15.4 | 0.0 | 0.2 | -1.7
CC(C)(C)c1cc(/C=C2\NC(=O)NC2=O)cc(C(C)(C)C)c1O | 330.7 | 2.5 | -5.1 | 0.1 | 10.0 | -4.2
CCC(C)NC(=O)Cc1ccc(-c2ccccc2)cc1 (centres undefined) | 199.4 | 87.6* | -9.9 | 0.0 | 0.6 | -1.6
Cc1nc2sc3c(c2c(=O)n1NC(=O)CCBr)CCCC3 | 227.1 | -2.1 | 61.8* | 0.0 | 2.6 | -4.0
CCOC(=O)N1CCN(C(=O)c2ccccc2CCc2ccccc2)CC1 | 256.8 | 1.7 | 2.1 | x | 1.3 | -0.1
Cc1noc(C)c1S(=O)(=O)N(C)C[C@H]1Oc2ccc(NS(=O)(=O)c3cn(C)cn3)cc2CC(=O)N([C@@H](C)CO)C[C@H]1C | x | x | x | -0.6 | x | x
Cc1ccc2nc(/C(C#N)=C\c3ccc([N+](=O)[O-])o3)[nH]c2c1 | 19.3 | 85.8* | 4.9 | x | -3.2 | -4.6
C[C@@H]([C@@H](O)c1ccccc1)N(C)C(=O)C(N)Cc1ccccc1 (some centres undefined) | 639.0 | 26.2* | -1.8 | -0.1 | 0.1 | -3.3
O=C(C[C@@H]1CC[C@H]2[C@@H](COC[C@@H](O)CN2C(=O)c2ccccc2)O1)Nc1ccc(-c2ccccc2)cc1 | x | x | x | 0.2 | x | x
C[C@H]1CN(C)C(=O)c2cc([N+](=O)[O-])ccc2O[C@H]1CN(C)C(=O)OC(C)(C)C | x | x | x | 0.2 | x | x
COC(=O)c1cnc(N2CCCN(S(=O)(=O)c3ccccc3)CC2)nc1C(F)(F)F | 256.1 | 0.7 | 39.7 | 0.0 | 1.2 | -2.6
Nc1ccc(CCc2nc3ccccc3o2)cc1 | 220.5 | 0.8 | -4.9 | x | -0.1 | -4.2
CCOc1ccc(-c2c(C(=O)N/N=C/c3ccc(OC)cc3)nnn2-c2nonc2N)cc1 | 7.5* | -6.1 | 28.6 | 0.6 | 4.6 | -1.2
O=C(C[C@H]1CC[C@H]2[C@@H](COC[C@H](O)CN2Cc2ccc(Cl)cc2)O1)NCc1ccccc1Cl | x | x | x | 0.2 | x | x
Cc1cc(C)n2nc(SCC(=O)Nc3ccccc3C)nc2n1 | 230.9 | 1.0 | -6.6 | 0.0 | -1.5 | 0.0
